According to the RNAGym collection of RNA variant scans (doi:10.1126/science.aae0568):
Fewer inactive variants are shown than the library holds.

B1: tRNA (parent)
chain: GUUCCGUUGGCGUAAUGGUAACGCGUCUCCCUCCUAAGGAGAAGACUGCGGGUUCGAGUCCCGUACGGAACG

Variants of: B1
Experiment: yeast fitness relative to wild type (ratio to wild type); higher = fitter; tRNA-Arg(CCU), competitive growth, 37 C, YPD
In short: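 For this measurement, the tRNA-Arg(CCU) gene was varied by chemical synthesis at a 3% per-site mutation rate across 69 sites, and each variant was placed at the native genomic locus in Saccharomyces cerevisiae. The pooled strains went through a 24-hour competition in YPD at 37°C in six parallel replicates, with amplicons from start and end populations read by 100-nucleotide paired-end sequencing. Darwinian fitness relative to wild type followed from the change in each genotype's frequency. Genotypes needed ≥ 100 starting reads, and estimates < 0.5 were set to 0.5.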
GUUUCGUUGGCGUAAUGGUAACGCGCUUCCCUCCUAAGGAGAAGACUGCGGGUUCGAGUCCCGUACGGAACG [C4U U26C C27U] showed a yeast fitness of 0.678. GUUUCGUUGGCGUAAUGGUAACGCGGCUUCCUCCUAAGGAGAAGACUGCGGGUUCGAGUCCCGUUCGGAACG [C4U U26G C29U A65U] gave a yeast fitness of at most 0.5. With GUUUCGUUGGCGUAAUGGUAACGCGGCUUCCUCCUAAGGAGAAGACUGCGGGUUCGAGUCCCGUUCGAAACG [C4U U26G C29U A65U G68A] the yeast fitness was at most 0.5. Work on GUUUCGUUGGCGUAAUGGUAACGCGGCUUCCUCCUAAGGAGAAGACCGCGGGUUCGAGUCCCGUUCGGAACG [C4U U26G C29U U47C A65U] yielded a yeast fitness of at most 0.5. Variant GUUUCGUUGGCGUAAUGGUAACGCGGCUCCCUCCUAAGGAGAAGACUGCGGGUUCGAGUCCGGUACGGAUCG [C4U U26G C62G A70U] has a yeast fitness of at most 0.5. In the case of GUUUCGUUGGCGUAAUGGUAACGCGGCUCCCUCCUAAUGAGAAGACUGCGGGUUCGAGUCCCGUACGGAACG [C4U U26G G38U], the yeast fitness is reported as 0.508. Variant GUUUCGUUGGCGUAAUGGUAACGCGGCUCCCUCCUAAGGAGAAAACUGCGGGUUCGAGUCCCGUACGGAACG [C4U U26G G44A] has a yeast fitness of 0.591. Work on GUUUCGUUGGCGUAAUGGUAACGCGGCUCCCUCCUAAGGAGAAGACUGCGGGUUCGAGCCCAGUACGGAACG [C4U U26G U59C C62A] yielded a yeast fitness of 0.679. For GUUUCGUUGGCGUAAUGGUAACGCGUCACCCUCCUAAGGAGAAGACUGCGGGUUCGAGUCCCGUACGGAACG [C4U U28A], the yeast fitness was 0.749. GUUUCGUUGGCGUAAUGGUAACGCGUCACUCUCCUAAGGAGAAGACUGCGGGUUCGGGUCCCGUACGGAACG [C4U U28A C30U A57G] showed a yeast fitness of 0.547. GUUUCGUUGGCGUAAUGGUAACGCGUCACCCUCCUAAGGAGAAGACUGCGGGUUCGAGUCCCGUAUGGAACG [C4U U28A C66U] showed a yeast fitness of 0.658. GUUUCGUUGGCGUAAUGGUAACGCGUCCCACUCCUAAGGAGAAGACUGCGGGUUCGAGUCCCGUACGGAACG [C4U U28C C30A] showed a yeast fitness of 0.755. For GUUUCGUUGGCGUAAUGGUAACGCGUCCCCCUCCUAAGGAGAAGACUGGGGGUUCGAGUCCCGUACGGAACG [C4U U28C C49G], the yeast fitness was 0.598. GUUUCGUUGGCGUAAUGGUAACGCGUCCCCCUCCUAAGGAGAAGACUGGGGGUUCGAGUCUCGUACGGAACG [C4U U28C C49G C61U] showed a yeast fitness of at most 0.5. Work on GUUUCGUUGGCGUAAUGGUAACGCGUCCCCCUCCUAACGAGAAGACUGCGGGUUCGAGUCUCGUACGGAACG [C4U U28C G38C C61U] yielded a yeast fitness of at most 0.5. GUUUCGUUGGCGUAAUGGUAACGCGUCGCCCUCCUAAGGAGAAGACUGCGGGUUCGGGUCCCGUACGGCACG [C4U U28G A57G A69C] showed a yeast fitness of at most 0.5. Variant GUUUCGUUGGCGUAAUGGUAACGCGUCGCCCUCCUAAGGAGAAGACUGAGGGUUCGAGUCCGGUACGGAACG [C4U U28G C49A C62G] has a yeast fitness of at most 0.5. Variant GUUUCGUUGGCGUAAUGGUAACGCGUCGCCCUCCUAAGGAGAAGACUGCGGGUUCGAGUACCGUACGGAACG [C4U U28G C60A] has a yeast fitness of 0.503. With GUUUCGUUGGCGUAAUGGUAACGCGUCGCCCUCCUAAAGAGAGGAAUGUGGGUUCGAGUCCCGUACGGAACG [C4U U28G G38A A43G C46A C49U] the yeast fitness was 0.608. GUUUCGUUGGCGUAAUGGUAACGCGUCUCCCACCUAAGGAGAAGACUGCGGGUUCGCGUCCCGUACGGAACG [C4U U32A A57C] showed a yeast fitness of at most 0.5. For GUUUCGUUGGCGUAAUGGUAACGCGUCUCCCACCUAAGGAGAAGACUGUGGGUUCGAGUCCCGUACGGAACG [C4U U32A C49U], the yeast fitness was 0.61. GUUUCGUUGGCGUAAUGGUAACGCGUCUCCCACCUAAGGAGAAGACUGCGGCUUUGAGUCCCGUAUGGAACG [C4U U32A G52C C55U C66U] showed a yeast fitness of at most 0.5. Variant GUUUCGUUGGCGUAAUGGUAACGCGUCUCCCACCUAAGGAGAAGACUGCGGGUUCGACUCCCGUACGGAACG [C4U U32A G58C] has a yeast fitness of 0.592. Variant GUUUCGUUGGCGUAAUGGUAACGCGUCUCCCACCUAAGGAGAAGACUGCGGGUUCGAGUCCCGGACGGAACG [C4U U32A U64G] has a yeast fitness of at most 0.5. In the case of GUUUCGUUGGCGUAAUGGUAACGCGUCUCCCCCCUAAGGAGAAGACUGCGGGUUCGAGUCCCGUACGGAACG [C4U U32C], the yeast fitness is reported as 0.944. GUUUCGUUGGCGUAAUGGUAACGCGUCUCCCCCUUAAAGAGAAGACUGCGGGUUCGAGUCCCGUACGGAACG [C4U U32C C34U G38A] showed a yeast fitness of at most 0.5. Variant GUUUCGUUGGCGUAAUGGUAACGCGUCUCCCUCCAUAGGAGAAGACUGCGGGUUCGAGUCUCGUACGGAACG [C4U U35A A36U C61U] has a yeast fitness of at most 0.5. For GUUUCGUUGGCGUAAUGGUAACGCGUCUCCCUCCAAAGGAGAACACUGCGGGUUCGAGUCCCGUACGGAACG [C4U U35A G44C], the yeast fitness was 0.58. GUUUCGUUGGCGUAAUGGUAACGCGUCUCCCUCCCGAGGAGAACACUGCGGGUUCGAGUCCCGUACGGAACG [C4U U35C A36G G44C] showed a yeast fitness of 0.708. For GUUUCGUUGGCGUAAUGGUAACGCGUCUCCCUCCCAAGGAGGAGACUGCGGGUUCGAGUCCCGUACGGAACG [C4U U35C A42G], the yeast fitness was 0.581. Work on GUUUCGUUGGCGUAAUGGUAACGCGUCUCCCUCCCAAGGAGAAGACUGCGGGUUCGAGUCACGUACGGAACG [C4U U35C C61A] yielded a yeast fitness of 0.555. GUUUCGUUGGCGUAAUGGUAACGCGUCUCCCUCCCAAGGAGAAGACUGCAGGUUCGAGUCCCGUAAGGAACG [C4U U35C G50A C66A] gave a yeast fitness of 0.689. GUUUCGUUGGCGUAAUGGUAACGCGUCUCCCUCCUAAGGAGAAGACAGCGGGUUCGAGUCCCGUACGGAACG [C4U U47A] gave a yeast fitness of 0.86. Work on GUUUCGUUGGCGUAAUGGUAACGCGUCUCCCUCCUAAGGAGAAGACAGCGGGUUCGAGUCACGUACGGAACG [C4U U47A C61A] yielded a yeast fitness of 0.93. GUUUCGUUGGCGUAAUGGUAACGCGUCUCCCUCCUAAGGAGAAGACCGCGGGUUCGAGUCCCGUACGGAACG [C4U U47C] showed a yeast fitness of 1.06. GUUUCGUUGGCGUAAUGGUAACGCGUCUCCCUCCUAAGGAGAAGACCGCGGGUUCGAGUCCCGUAUGGAACG [C4U U47C C66U] showed a yeast fitness of 0.766. GUUUCGUUGGCGUAAUGGUAACGCGUCUCCCUCCUAAGGAGAAGACCGCGGCUUCGAGUCACGUACGGAACG [C4U U47C G52C C61A] gave a yeast fitness of at most 0.5.
